Experimental data: ChEMBL document CHEMBL1828552, “Synthesis and studies of novel 2-(4-cyano-3-trifluoromethylphenyl amino)-4-(quinoline-4-yloxy)-6-(piperazinyl/piperidinyl)-s-triazines as potential antimicrobial, antimycobacterial and anticancer agents” (2011)
≈ marks a conversion by molar mass, not a printed value.

Columns and labels:
[1] = tested on: Aspergillus niger; assay: Antifungal activity against 10^5 CFU/mL Aspergillus niger MTCC 282 after 48 hrs by disc diffusion technique; type: functional
[2] = tested on: Aspergillus clavatus; assay: Antifungal activity against 10^5 CFU/mL Aspergillus clavatus MTCC 1323 after 48 hrs by disc diffusion technique; type: functional
[3] = tested on: Pseudomonas aeruginosa; assay: Antibacterial activity against 10^5 CFU/mL Pseudomonas aeruginosa MTCC 741 after 24 hrs by disc diffusion technique; type: functional
Method in brief: (§1)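 Disc diffusion on Mueller–Hinton agar poured 5 mm deep. The surface was swabbed with a 10⁵ CFU/mL […] suspension. Filter-paper discs 6.25 mm in diameter were soaked in compound in DMSO and placed on the agar. Plates were incubated 24 h at 37 ± 1 °C, and the inhibition zone was measured in mm. A DMSO disc served as blank.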

[4] = tested on: Escherichia coli; assay: Antibacterial activity against 10^5 CFU/mL Escherichia coli MTCC 739 after 24 hrs by agar streak dilution method; type: functional; settings: MTCC 739, 24 h
Method in brief: (§2)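 Agar streak dilution. Stock 100 µg/mL in DMSO; graded amounts were mixed into molten nutrient agar and poured at 4–5 mm depth. Plates carried serial dilutions over […]. About 10⁵ CFU/mL of each bacterium was applied, and plates were incubated at 37 ± 1 °C for 24 h. MIC was read from the dilution series.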

[5] = tested on: Bacillus cereus; assay: Antibacterial activity against 10^5 CFU/mL Bacillus cereus MTCC 619 after 24 hrs by disc diffusion technique; type: functional; method in brief: as §1
[6] = tested on: Klebsiella pneumoniae; assay: Antibacterial activity against 10^5 CFU/mL Klebsiella pneumoniae MTCC 109 after 24 hrs by agar streak dilution method; type: functional; settings: MTCC 109, 24 h; method in brief: as §2
[7] = tested on: Proteus vulgaris; assay: Antibacterial activity against 10^5 CFU/mL Proteus vulgaris MTCC 1771 after 24 hrs by disc diffusion technique; type: functional; method in brief: as §1
[8] = tested on: DU-145; assay: Cytotoxicity against […] human DU145 cells after 48 hrs by SRB assay; type: functional; settings: DU-145, 48 h
Method in brief: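 SRB assay in DU-145 cells grown in RPMI 1640 with 10% FBS and 2 mM L-glutamine. Cells were plated and held 24 h before addition of four 10-fold concentrations. After 48 h, cells were TCA-fixed, stained with 0.4% SRB and read at 540 nm. GI50, TGI and LC50 were derived against time-zero and control wells; each value is the mean of three experiments.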

[9] = tested on: Pseudomonas aeruginosa; assay: Antibacterial activity against 10^5 CFU/mL Pseudomonas aeruginosa MTCC 741 after 24 hrs by agar streak dilution method; type: functional; settings: MTCC 741, 24 h; method in brief: as §2
[10] = tested on: Candida albicans; assay: Antifungal activity against 10^5 CFU/mL Candida albicans MTCC 183 after 48 hrs by disc diffusion technique; type: functional
[11] = tested on: Aspergillus fumigatus; assay: Antifungal activity against 10^5 CFU/mL Aspergillus fumigatus MTCC 343 after 48 hrs by agar streak dilution method; type: functional; settings: MTCC 343, 48 h
Method in brief: (§3)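 Agar streak dilution for fungi. Stock 100 µg/mL in DMSO; graded amounts were mixed into molten Sabouraud dextrose agar and poured at 4–5 mm depth. Serial dilutions ran over […]. About 10⁵ CFU/mL inoculum was applied, with incubation at 37 ± 1 °C for 48 h. MIC was read from the dilution series.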

[12] = tested on: Salmonella typhi; assay: Antibacterial activity against 10^5 CFU/mL Salmonella typhi MTCC 733 after 24 hrs by agar streak dilution method; type: functional, Salmonella enterica subsp. enterica serovar Typhi; settings: Salmonella enterica, MTCC 733, 24 h
[13] = tested on: Shigella flexneri; assay: Antibacterial activity against 10^5 CFU/mL Shigella flexneri MTCC 1457 after 24 hrs by agar streak dilution method; type: functional; settings: MTCC 1457, 24 h; method in brief: as §2
[14] = tested on: Staphylococcus aureus; assay: Antibacterial activity against 10^5 CFU/mL Staphylococcus aureus MTCC 96 after 24 hrs by disc diffusion technique; type: functional; method in brief: as §1
[15] = tested on: Shigella flexneri; assay: Antibacterial activity against 10^5 CFU/mL Shigella flexneri MTCC 1457 after 24 hrs by disc diffusion technique; type: functional; method in brief: as §1
[16] = tested on: Proteus vulgaris; assay: Antibacterial activity against 10^5 CFU/mL Proteus vulgaris MTCC 1771 after 24 hrs by agar streak dilution method; type: functional; settings: MTCC 1771, 24 h; method in brief: as §2
[17] = tested on: Candida albicans; assay: Antifungal activity against 10^5 CFU/mL Candida albicans MTCC 183 after 48 hrs by agar streak dilution method; type: functional; settings: MTCC 183, 48 h; method in brief: as §3
[18] = tested on: Staphylococcus aureus; assay: Antibacterial activity against 10^5 CFU/mL Staphylococcus aureus MTCC 96 after 24 hrs by agar streak dilution method; type: functional; settings: MTCC 96, 24 h; method in brief: as §2
[19] = tested on: Salmonella typhi; assay: Antibacterial activity against 10^5 CFU/mL Salmonella typhi MTCC 733 after 24 hrs by disc diffusion technique; type: functional, Salmonella enterica subsp. enterica serovar Typhi
Method in brief: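 Disc diffusion. Mueller-Hinton agar autoclaved 120 °C 30 min, poured 5 mm deep. Surface swabbed with 10⁵ CFU/mL suspension […]. 6.25 mm filter-paper discs soaked in compound in DMSO; DMSO-only disc as blank. Incubated 37 ± 1 °C, 24 h for bacteria or 48 h for fungi. Ciprofloxacin and ketoconazole discs as reference drugs. Inhibition zone measured in mm.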

[20] = tested on: Klebsiella pneumoniae; assay: Antibacterial activity against 10^5 CFU/mL Klebsiella pneumoniae MTCC 109 after 24 hrs by disc diffusion technique; type: functional; method in brief: as §1
[21] = tested on: Aspergillus clavatus; assay: Antifungal activity against 10^5 CFU/mL Aspergillus clavatus MTCC 1323 after 48 hrs by agar streak dilution method; type: functional; settings: MTCC 1323, 48 h; method in brief: as §3
[22] = tested on: Escherichia coli; assay: Antibacterial activity against 10^5 CFU/mL Escherichia coli MTCC 739 after 24 hrs by disc diffusion technique; type: functional; method in brief: as §1
[23] = tested on: Aspergillus fumigatus; assay: Antifungal activity against 10^5 CFU/mL Aspergillus fumigatus MTCC 343 after 48 hrs by disc diffusion technique; type: functional
[24] = tested on: Bacillus cereus; assay: Antibacterial activity against 10^5 CFU/mL Bacillus cereus MTCC 619 after 24 hrs by agar streak dilution method; type: functional; settings: MTCC 619, 24 h; method in brief: as §2
[25] = tested on: Aspergillus niger; assay: Antifungal activity against 10^5 CFU/mL Aspergillus niger MTCC 282 after 48 hrs by agar streak dilution method; type: functional; settings: MTCC 282, 48 h; method in brief: as §3

SMILES	inhibition zone (IZ) [1] [mm]	inhibition zone (IZ) [2] [mm]	inhibition zone (IZ) [3] [mm]	MIC [4] [µg/mL]	inhibition zone (IZ) [5] [mm]	MIC [6] [µg/mL]	inhibition zone (IZ) [7] [mm]	GI50 [8] [µM]	LC50 (concentration giving 50% net cell kill relative to time zero) [8] [µM]	TGI [8] [µM]	MIC [9] [µg/mL]	inhibition zone (IZ) [10] [mm]	MIC [11] [µg/mL]	MIC [12] [µg/mL]	MIC [13] [µg/mL]	inhibition zone (IZ) [14] [mm]	inhibition zone (IZ) [15] [mm]	MIC [16] [µg/mL]	MIC [17] [µg/mL]	MIC [18] [µg/mL]	other results
CN1CCN(c2nc(Nc3ccc(C#N)c(C(F)(F)F)c3)nc(Oc3ccnc4ccccc34)n2)CC1	<10	<10	14	100 (≈ 197 µM)	<10	100 (≈ 197 µM)	<10	51.2	> 100	> 100	100 (≈ 197 µM)	<10	100 (≈ 197 µM)	100 (≈ 197 µM)	100 (≈ 197 µM)	<10	11	100 (≈ 197 µM)	100 (≈ 197 µM)	100 (≈ 197 µM)	inhibition zone (IZ) [19]: 13 mm; inhibition zone (IZ) [20]: <10 mm; MIC [21]: 100 µg/mL (≈ 197 µM); inhibition zone (IZ) [22]: <10 mm; inhibition zone (IZ) [23]: <10 mm; MIC [24]: 100 µg/mL (≈ 197 µM); MIC [25]: 100 µg/mL (≈ 197 µM)
CCN1CCN(c2nc(Nc3ccc(C#N)c(C(F)(F)F)c3)nc(Oc3ccnc4ccccc34)n2)CC1	<10	<10	16	100 (≈ 192 µM)	14	100 (≈ 192 µM)	<10	86.6	> 100	> 100	100 (≈ 192 µM)	12	100 (≈ 192 µM)	100 (≈ 192 µM)	100 (≈ 192 µM)	13	13	100 (≈ 192 µM)	100 (≈ 192 µM)	100 (≈ 192 µM)	inhibition zone (IZ) [19]: 15 mm; inhibition zone (IZ) [20]: <10 mm; MIC [21]: 100 µg/mL (≈ 192 µM); inhibition zone (IZ) [22]: 13 mm; inhibition zone (IZ) [23]: <10 mm; MIC [24]: 100 µg/mL (≈ 192 µM); MIC [25]: 100 µg/mL (≈ 192 µM)
N#Cc1ccc(Nc2nc(Oc3ccnc4ccccc34)nc(N3CCN(c4ccccc4Cl)CC3)n2)cc1C(F)(F)F	21	20	23	50 (≈ 82.9 µM)	24	12.5 (≈ 20.7 µM)	23	92.6	> 100	> 100	50 (≈ 82.9 µM)	20	100 (≈ 166 µM)	50 (≈ 82.9 µM)	50 (≈ 82.9 µM)	25	21	100 (≈ 166 µM)	100 (≈ 166 µM)	12.5 (≈ 20.7 µM)	inhibition zone (IZ) [19]: 23 mm; inhibition zone (IZ) [20]: 26 mm; MIC [21]: 100 µg/mL (≈ 166 µM); inhibition zone (IZ) [22]: 22 mm; inhibition zone (IZ) [23]: 21 mm; MIC [24]: 12.5 µg/mL (≈ 20.7 µM); MIC [25]: 100 µg/mL (≈ 166 µM)
N#Cc1ccc(Nc2nc(Oc3ccnc4ccccc34)nc(N3CCN(c4cccc(Cl)c4Cl)CC3)n2)cc1C(F)(F)F	24	21	23	50 (≈ 78.4 µM)	28	12.5 (≈ 19.6 µM)	25	> 100	> 100	> 100	25 (≈ 39.2 µM)	23	25 (≈ 39.2 µM)	12.5 (≈ 19.6 µM)	12.5 (≈ 19.6 µM)	28	24	12.5 (≈ 19.6 µM)	50 (≈ 78.4 µM)	6.25 (≈ 9.8 µM)	inhibition zone (IZ) [19]: 25 mm; inhibition zone (IZ) [20]: 24 mm; MIC [21]: 50 µg/mL (≈ 78.4 µM); inhibition zone (IZ) [22]: 23 mm; inhibition zone (IZ) [23]: 25 mm; MIC [24]: 6.25 µg/mL (≈ 9.8 µM); MIC [25]: 25 µg/mL (≈ 39.2 µM)
N#Cc1ccc(Nc2nc(Oc3ccnc4ccccc34)nc(N3CCCCC3)n2)cc1C(F)(F)F	12	14	<10	100 (≈ 203 µM)	14	100 (≈ 203 µM)	14	94.9	> 100	> 100	100 (≈ 203 µM)	12	100 (≈ 203 µM)	100 (≈ 203 µM)	100 (≈ 203 µM)	11	<10	100 (≈ 203 µM)	100 (≈ 203 µM)	100 (≈ 203 µM)	inhibition zone (IZ) [19]: 12 mm; inhibition zone (IZ) [20]: 15 mm; MIC [21]: 100 µg/mL (≈ 203 µM); inhibition zone (IZ) [22]: <10 mm; inhibition zone (IZ) [23]: <10 mm; MIC [24]: 100 µg/mL (≈ 203 µM); MIC [25]: 100 µg/mL (≈ 203 µM)
N#Cc1ccc(Nc2nc(Oc3ccnc4ccccc34)nc(N3CCOCC3)n2)cc1C(F)(F)F	13	13	<10	100 (≈ 203 µM)	<10	100 (≈ 203 µM)	16	68.3	> 100	> 100	100 (≈ 203 µM)	13	100 (≈ 203 µM)	100 (≈ 203 µM)	100 (≈ 203 µM)	14	<10	100 (≈ 203 µM)	100 (≈ 203 µM)	100 (≈ 203 µM)	inhibition zone (IZ) [19]: 13 mm; inhibition zone (IZ) [20]: 14 mm; MIC [21]: 100 µg/mL (≈ 203 µM); inhibition zone (IZ) [22]: <10 mm; inhibition zone (IZ) [23]: <10 mm; MIC [24]: 100 µg/mL (≈ 203 µM); MIC [25]: 100 µg/mL (≈ 203 µM)
N#Cc1ccc(Nc2nc(Oc3ccnc4ccccc34)nc(N3CCN(c4ccccc4)CC3)n2)cc1C(F)(F)F	<10	<10	<10	100 (≈ 176 µM)	<10	100 (≈ 176 µM)	14	> 100	> 100	> 100	100 (≈ 176 µM)	<10	100 (≈ 176 µM)	100 (≈ 176 µM)	100 (≈ 176 µM)	14	<10	100 (≈ 176 µM)	100 (≈ 176 µM)	100 (≈ 176 µM)	inhibition zone (IZ) [19]: 13 mm; inhibition zone (IZ) [20]: <10 mm; MIC [21]: 100 µg/mL (≈ 176 µM); inhibition zone (IZ) [22]: <10 mm; inhibition zone (IZ) [23]: <10 mm; MIC [24]: 100 µg/mL (≈ 176 µM); MIC [25]: 100 µg/mL (≈ 176 µM)
COc1cccc2c1C(=O)c1c(O)c3c(c(O)c1C2=O)C[C@@](O)(C(=O)CO)C[C@@H]3O[C@H]1C[C@H](N)[C@H](O)[C@H](C)O1 [DOXORUBICIN]								< 0.1		> 100											
